Series [1] deals with Mus musculus. Put plainly: Anticonvulsant activity in ip dosed CF-1 albino mouse assessed as protection from maximal electric shock-induced seizures measured after 0.5 hrs. The class given is functional. Particulars: read-out: MED. In a few lines: (§1)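 Male CF-1 mice dosed ip at 30, 100 or 300 mg/kg, suspension in 0.5% methylcellulose/water. MES: corneal electrodes primed with electrolyte containing anaesthetic, 50 mA, 60 Hz, 0.2 s. Examined 0.5 and 4 h after dosing. Value is the minimum dose protecting half or more of the animals.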

Series [2] concerns Mus musculus. Put plainly: Anticonvulsant activity in ip dosed CF-1 albino mouse assessed as protection from maximal electric shock-induced seizures measured after 4 hrs. The note with it: read-out: MED. The class given is functional. In a few lines: as §1
Series [3] relates to Mus musculus. Put plainly: Anticonvulsant activity in ip dosed CF-1 albino mouse assessed as protection against subcutaneous pentylenetetrazol-induced seizures measured after 4 hrs. Particulars: read-out: MED. The class given is functional. In a few lines: (§2)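 scPTZ test in male CF-1 mice. Compound suspended in 0.5% methylcellulose/water, ip at 30, 100 or 300 mg/kg. Pentylenetetrazole 85 mg/kg (CD97, clonic seizures lasting at least 5 s) given subcutaneously at the test time, read at 0.5 and 4 h. Value is the minimum dose protecting half or more of the animals.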

In series [4] the test system is Mus musculus. The series is described as follows: Neurotoxicity in ip dosed CF-1 albino mouse assessed as motor impairment measured after 0.5 hrs by rotarod test. The note with it: in vivo. The class given is toxicity, organism-based. In a few lines:
(§3)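 Rotarod neurotoxicity in male CF-1 mice given ip doses of 30, 100 or 300 mg/kg (0.5% methylcellulose suspension), examined 0.5 and 4 h after dosing. Impairment means failing to hold balance on the rod for 1 min. Value is the minimum dose causing toxicity in half or more of the animals; response comments are recorded.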

The subject of series [5] is Mus musculus. Put plainly: Neurotoxicity in CF-1 albino mouse assessed as motor impairment at 300 mg/kg, ip measured after 4 hrs by rotarod test. The class given is toxicity, organism-based. More on the design: dose 300 mg/kg, route intraperitoneal. Particulars: in vivo. In a few lines: as §3
On the technique in general: The rotarod test checks motor coordination on a turning rod.

For series [6], the system named is Mus musculus. The series is described as follows: Neurotoxicity in CF-1 albino mouse assessed as inability to grasp rotarod at 300 mg/kg, ip measured after 0.5 hrs by rotarod test. The class given is toxicity, organism-based. Particulars: in vivo. Also on record: dose 300 mg/kg, route intraperitoneal. In a few lines: as §3
The test system of series [7] is Mus musculus. Put plainly: Neurotoxicity in CF-1 albino mouse assessed as loss of […] reflex at 300 mg/kg, ip measured after 0.5 hrs by rotarod test. The class given is toxicity, organism-based. Also on record: dose 300 mg/kg, route intraperitoneal. The note with it: in vivo. In a few lines:
as §3

For series [8], the system named is Mus musculus. Put plainly: Anticonvulsant activity in ip dosed CF-1 albino mouse assessed as protection against subcutaneous pentylenetetrazol-induced seizures measured after 0.5 hrs. The class given is functional. The note with it: read-out: MED. In a few lines: as §2
Series [9] has as its system Mus musculus. The series is described as follows: Neurotoxicity in CF-1 albino mouse assessed as myoclonic jerks at 300 mg/kg, ip measured after 4 hrs by rotarod test. The class given is toxicity, organism-based. More on the design: dose 300 mg/kg, route intraperitoneal. Particulars: in vivo.
The subject of series [10] is Rattus norvegicus. The series is described as follows: Anticonvulsant activity in Sprague-Dawley rat assessed as protection from maximum electric shock-induced seizures at 30 mg/kg, po measured after 0.25 hrs. The class given is functional. In a few lines:
(§4)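 Male Sprague–Dawley rats, four per group, given 30 mg/kg orally as a suspension in 0.5% methylcellulose/water. MES stimulus 150 mA, 60 Hz, 0.2 s via corneal electrodes. Tested at 0.25, 0.5, 1, 2 and 4 h; value is rats protected out of four.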

Series [11] has as its system Rattus norvegicus. The series is described as follows: Anticonvulsant activity in Sprague-Dawley rat assessed as protection from maximum electric shock-induced seizures at 30 mg/kg, po measured after 0.5 hrs. The class given is functional. In a few lines: as §4
Series [12] concerns Rattus norvegicus. The series is described as follows: Anticonvulsant activity in Sprague-Dawley rat assessed as protection from maximum electric shock-induced seizures at 30 mg/kg, po measured after 1 hr. The class given is functional. In a few lines:
as §4

In series [13] the test system is Rattus norvegicus. The series is described as follows: Anticonvulsant activity in Sprague-Dawley rat assessed as protection from maximum electric shock-induced seizures at 30 mg/kg, po measured after 2 hrs. The class given is functional. In a few lines:
as §4

In series [14] the test system is Rattus norvegicus. The series is described as follows: Anticonvulsant activity in Sprague-Dawley rat assessed as protection from maximum electric shock-induced seizures at 30 mg/kg, po measured after 4 hrs. The class given is functional. In a few lines:
as §4

For series [15], the system named is Rattus norvegicus. The series is described as follows: Neurotoxicity in Sprague-Dawley rat assessed as motor impairment at 30 mg/kg, po by rotarod test. The class given is toxicity, organism-based. Also on record: dose 30 mg/kg, route oral. The note with it: in vivo. In a few lines: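 Male Sprague–Dawley rats, four animals, oral 30 mg/kg in 0.5% methylcellulose/water. Motor impairment on the rotarod (failure to keep balance for 1 min) assessed alongside MES at five times from 0.25 to 4 h.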

The nature of series [16]: Neurotoxicity in ip dosed CF-1 albino mouse assessed as motor impairment by rotarod test. The class given is toxicity, organism-based. Particulars: in vivo.
Series [17] deals with Mus musculus. The series is described as follows: Anticonvulsant activity in CF-1 albino mouse assessed as protection against 6 Hz psychomotor seizure at 100 mg/kg, ip measured after 0.25 hrs. The class given is functional. Particulars: route intraperitoneal. In a few lines:
(§5)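 6-Hz psychomotor seizure in male CF-1 mice, compound suspended in 0.5% methylcellulose/water, given ip (100 or 75 mg/kg). Corneal stimulation with 0.2 ms monopolar rectangular pulses at 6 Hz for 3 s, 32 mA, constant-current device. Protected if normal exploratory behaviour resumes within 10 s. Tested 0.25–4 h after dosing; value is mice protected out of four.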

Series [18] relates to Mus musculus. The series is described as follows: Anticonvulsant activity in CF-1 albino mouse assessed as protection against 6 Hz psychomotor seizure at 100 mg/kg, ip measured after 0.5 hrs. The class given is functional. Particulars: route intraperitoneal. In a few lines: as §5
The test system of series [19] is Mus musculus. Put plainly: Anticonvulsant activity in CF-1 albino mouse assessed as protection against 6 Hz psychomotor seizure at 100 mg/kg, ip measured after 1 hr. The class given is functional. The note with it: route intraperitoneal. In a few lines:
as §5

Series [20] has as its system Mus musculus. Put plainly: Anticonvulsant activity in CF-1 albino mouse assessed as protection against 6 Hz psychomotor seizure at 100 mg/kg, ip measured after 2 hrs. The class given is functional. The note with it: route intraperitoneal. In a few lines: as §5
The subject of series [21] is Mus musculus. Put plainly: Anticonvulsant activity in CF-1 albino mouse assessed as protection against 6 Hz psychomotor seizure at 100 mg/kg, ip measured after 4 hrs. The class given is functional. The note with it: route intraperitoneal. In a few lines: as §5
The subject of series [22] is Mus musculus. The series is described as follows: Anticonvulsant activity in ip dosed CF-1 albino mouse assessed as protection against 6 Hz psychomotor seizures. The class given is functional. In a few lines: (§6)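 6-Hz test (32 mA, 0.2 ms pulses at 6 Hz for 3 s, corneal) in male CF-1 mice dosed ip. Quantified at the time of peak effect in groups of eight across at least three doses giving 10–90% effect. ED50 and TD50 (minimal neurological toxicity) obtained by regression; PI = TD50/ED50.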

For series [23], the species on record is Mus musculus. Put plainly: Protective index, ratio of TD50 for CF-1 albino mouse to ED50 for CF-1 albino mouse assessed as protection from 6 Hz psychomotor seizure. The class given is functional. In a few lines: as §6
Series [24] has as its system Mus musculus. Put plainly: Anticonvulsant activity in ip dosed 6 Hz psychomotor-induced seizure in CF-1 albino mouse assessed as time of peak effect. The class given is functional.

In general, TD50 refers to the dose at which the toxic effect under study appears in half of the subjects. Broadly, the ED50 is the dose that gives a 50% effect, or the effect in half of the subjects.

Take `O=C1CC(c2ccccc2F)C(=O)N1CN1CCOCC1` (racemic): the minimal effective dose in series [1] amounted to 100 mg/kg; in series [2], 100 mg/kg; in series [3] it was 300 mg/kg; in [8], 300 mg/kg. Further, the MTC in series [4] was 300 mg/kg. The Activity result in series [5] was “Non-toxic”; in series [6], “Toxic”; in series [7], “Toxic”; in [9], “Toxic”; in [10], 25%; in [11], 25%. The Activity is 50% in [12]; 50% in series [13]; 25% in [14]; “Non-toxic” in series [15]; 100% in series [17]; 100% in series [18]. For the same molecule, the Activity is recorded as 100% in [19], 75% in series [20] and 25% in [21]. Moreover, the TD50 in series [16] was 253 mg/kg. For the same molecule, the ED50 in series [22] turned out to be 103 mg/kg. Besides, the “Ratio TD50/ED50” value in [23] amounted to 2.46. Besides, the Time in series [24] was determined as 4 h.
